{"data": "Experimental data pooled from the literature", "SLCO1B3": "Solute carrier organic anion transporter family member 1B3 (SLCO1B3, Homo sapiens, UniProt Q9NPD5)", "G protein-coupled receptor 88": "G protein-coupled receptor 88 (Homo sapiens, UniProt Q9GZN0)", "Cnr2": "Cannabinoid receptor 2 (Cnr2, Mus musculus, UniProt P47936)"}
{"Compound": "CCOC(=O)c1cncn1[C@H](C)c1ccccc1", "target": "SLCO1B3", "test": "transporter uptake, inhibitor, fluorescence", "test system": "CHO", "conditions": "30 min, pH 7.4", "quantity": "IC50", "result": "> 100 µM"}
{"Compound": "CC(C)(C)[C@H](NC(=O)C(F)(F)F)C(=O)N1C[C@H]2[C@@H]([C@H]1C(=O)N[C@H](C#N)C[C@@H]1CCNC1=O)C2(C)C", "target": "SLCO1B3", "test": "transporter uptake, inhibitor", "quantity": "Ki", "result": "283 µM"}
{"Compound": "CCCCOc1ccc([C@@H](CO)C(=O)N[C@H](C)c2ccccc2)cc1", "target": "G protein-coupled receptor 88", "test": "cAMP, agonist, TR-FRET", "quantity": "EC50", "result": "5.13 µM"}
{"Compound": "CCCCCCC(C)(C)c1cc(O)c2c(c1)OC(C)(C)[C@@H]1CC=C(C)C[C@@H]21", "target": "Cnr2", "test": "ligand displacement, radioligand", "conditions": "cell membranes", "quantity": "Ki", "result": "0.0014 µM"}
{"Compound": "O=C[C@H](C[C@@H]1CCNC1=O)NC(=O)[C@H](CC1CCCCC1)NC(=O)c1cc2ccccc2[nH]1", "target": "Procathepsin L (CTSL, Homo sapiens, UniProt P07711)", "test": "enzyme activity, inhibitor", "quantity": "IC50", "result": "0.00021 µM"}
{"Compound": "CCCCCOc1ccc([C@@H](CO)C(=O)N[C@H](C)c2ccccc2)cc1", "target": "G protein-coupled receptor 88", "test": "cAMP, agonist, TR-FRET", "quantity": "EC50", "result": "3.24 µM"}
{"Compound": "OCCCCO", "target": "Cytochrome P450 2E1 (Cyp2e1, Rattus norvegicus, UniProt P05182)", "test": "enzyme activity, inhibitor", "test system": "Fischer 344 rat, liver microsomes", "conditions": "30 min", "quantity": "IC50", "result": "5800 µM"}
{"Compound": "Cc1c(C(=O)c2cccc3ccccc23)c2cccc3c2n1[C@H](CN1CCOCC1)CO3", "target": "Cnr2", "test": "ligand displacement, radioligand", "conditions": "cell membranes", "quantity": "Ki", "result": "0.0058 µM"}
{"Compound": "O=c1[nH]c2ccccc2n1C1CCN(CCCC(c2ccc(F)cc2)c2ccc(F)cc2)CC1", "target": "Signal transducer and activator of transcription 5B, SH2 (STAT5B, Homo sapiens, UniProt P51692)", "test": "protein-protein interaction, inhibitor, FP", "quantity": "IC50", "result": "75.1 µM"}
